According to ChEMBL document CHEMBL1146754, “Estrogen receptor ligands. Part 4: The SAR of the syn-dihydrobenzoxathiin SERAMs” (Bioorg Med Chem Lett, 2004):

Legend:
[1] = target: T1, Estrogen receptor (Rattus norvegicus) (UniProt P06211+Q62986); conditions: at 1 mg/kg
[2] = target: T1, Estrogen receptor (Rattus norvegicus); conditions: at 1 mg/kg; remark: listed apart in the source
[3] = target: T2, Estrogen receptor beta (Homo sapiens, UniProt Q92731)
[4] = target: T3, Estrogen receptor (Homo sapiens, UniProt P03372); test: Potency in cellular transactivation assay utilizing HEK293 cells stably co-transfected with human estrogen receptor alpha and the alkaline phosphatase reporter gene.; assay type: functional, cell-based
T3 sequence (P03372 whole entry): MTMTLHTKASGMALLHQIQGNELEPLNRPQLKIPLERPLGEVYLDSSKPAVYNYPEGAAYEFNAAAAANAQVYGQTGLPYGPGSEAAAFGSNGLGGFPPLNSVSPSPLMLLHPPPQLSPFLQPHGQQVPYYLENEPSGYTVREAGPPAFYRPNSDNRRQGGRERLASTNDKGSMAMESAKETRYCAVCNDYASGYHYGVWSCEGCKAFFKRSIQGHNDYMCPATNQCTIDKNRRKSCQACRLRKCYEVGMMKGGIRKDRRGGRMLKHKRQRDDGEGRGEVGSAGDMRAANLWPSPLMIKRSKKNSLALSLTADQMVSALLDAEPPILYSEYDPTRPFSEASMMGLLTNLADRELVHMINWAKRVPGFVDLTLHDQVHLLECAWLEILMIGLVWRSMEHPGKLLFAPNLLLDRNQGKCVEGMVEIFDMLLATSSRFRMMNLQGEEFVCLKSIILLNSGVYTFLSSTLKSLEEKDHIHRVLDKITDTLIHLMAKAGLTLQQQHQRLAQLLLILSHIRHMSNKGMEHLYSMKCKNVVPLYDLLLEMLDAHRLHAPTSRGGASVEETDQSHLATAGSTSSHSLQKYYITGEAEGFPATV

[5] = target: T3, Estrogen receptor
[6] = target: T2, Estrogen receptor beta; test: Potency in cellular transactivation assay utilizing HEK293 cells stably co-transfected with human estrogen receptor beta and the alkaline phosphatase reporter gene; assay type: functional, cell-based
[7] = Bioavailability in rat (Sprague-Dawley) (female); assay type: ADME, organism-based; conditions: female, Sprague-Dawley, in vivo
In short: (§1)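 Female Sprague–Dawley rats were dosed intravenously at 1 mpk (n = 2) and orally at 2 mpk (n = 3) for pharmacokinetic evaluation.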

[8] = Half life period in female Sprague-Dawley rats; assay type: ADME, organism-based; conditions: female, Sprague-Dawley, rat, in vivo
In short: as §1

[9] = Plasma clearance of the compound in female Sprague-Dawley rats; assay type: ADME, organism-based; conditions: female, Sprague-Dawley, rat, plasma
In short: as §1

[10] = target: T1, Estrogen receptor (Rattus norvegicus); conditions: at 1 mg/kg; remark: listed apart in the source
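Wherever Antagonism is given: Read-out is rat uterine weight, with subcutaneous dosing.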

T2 sequence (Q92731 whole entry): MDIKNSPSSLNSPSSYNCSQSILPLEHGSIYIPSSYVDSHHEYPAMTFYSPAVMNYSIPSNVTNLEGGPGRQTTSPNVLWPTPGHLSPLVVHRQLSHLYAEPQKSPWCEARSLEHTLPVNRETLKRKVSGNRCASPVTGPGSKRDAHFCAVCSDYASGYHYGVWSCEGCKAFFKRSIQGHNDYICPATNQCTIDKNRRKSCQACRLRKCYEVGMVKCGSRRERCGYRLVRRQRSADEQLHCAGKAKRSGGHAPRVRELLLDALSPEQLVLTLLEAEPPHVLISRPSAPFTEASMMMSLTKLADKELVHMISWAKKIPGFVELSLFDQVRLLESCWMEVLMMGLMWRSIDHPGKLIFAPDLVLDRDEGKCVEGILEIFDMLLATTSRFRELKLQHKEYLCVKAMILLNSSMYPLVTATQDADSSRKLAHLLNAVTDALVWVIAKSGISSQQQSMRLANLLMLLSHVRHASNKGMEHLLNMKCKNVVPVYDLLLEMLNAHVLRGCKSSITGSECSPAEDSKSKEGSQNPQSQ

Row | Structure (SMILES) | Antagonism [1] | Estrogenic effect [2] | IC50 [3] | IC50 [4] | IC50 [5] | IC50 [6] | bioavailability [7] | half-life [8] | clearance [9] | Estrogenic effect [10]
1 | Oc1ccc([C@@H]2Sc3cc(O)ccc3O[C@@H]2c2ccc(OCCN3CCCCC3)cc2)cc1 (stereo in doubt; 11) | 77% | 5% |  |  |  |  |  |  |  | 
2 | Oc1cccc(C2Sc3cc(O)ccc3OC2c2ccc(OCCN3CCCCC3)cc2)c1 (stereo not given) | 90% | 16% | 0.25 µM | 0.0036 µM | 0.003 µM | 0.245 µM |  |  |  | 
3 | Oc1ccc2c(c1)SC(c1ccc(F)cc1)C(c1ccc(OCCN3CCCCC3)cc1)O2 (stereo not given) | 9.5% | 5% | 0.0666 µM | 0.094 µM | 0.0038 µM | 1.55 µM |  |  |  | 
4 | CN(C)CCOc1ccc([C@@H]2Oc3ccc(O)cc3S[C@@H]2c2cccc(O)c2)cc1 | 34% | 69% | 0.129 µM | 0.0023 µM | 0.0014 µM | 0.0073 µM |  |  |  | 
5 | Oc1ccc([C@@H]2Sc3c(F)cc(O)cc3O[C@@H]2c2ccc(OCCN3CCCCC3)cc2)cc1 | 89% | -2% | 0.013 µM | 0.0061 µM | 0.0005 µM | 0.516 µM | 4.4% | 5.9 h | 2.46 L/h/kg | 
6 | Oc1ccc2c(c1)S[C@@H](c1ccccc1O)[C@@H](c1ccc(OCCN3CCCCC3)cc1)O2 |  |  | 0.0011 µM |  | 0.0013 µM |  |  |  |  | 
7 | CCc1cc(O)cc2c1S[C@@H](c1ccc(O)cc1)[C@@H](c1ccc(OCCN3CCCCC3)cc1)O2 |  |  | 0.185 µM | 0.342 µM | 0.0533 µM | 1.46 µM |  |  |  | 
8 | Oc1ccc([C@@H]2Sc3cc(O)c(F)cc3O[C@@H]2c2ccc(OCCN3CCCCC3)cc2)cc1 | 53% | 13% | 0.413 µM |  | 0.0135 µM |  |  |  |  | 
9 | Oc1cccc([C@H]2Sc3cc(O)ccc3O[C@H]2c2ccc(OCCNC3CCCCCC3)cc2)c1 | 57% | 22% | 0.103 µM | 0.0035 µM | 0.0012 µM | 0.067 µM |  |  |  | 
10 | COc1ccc(C2Sc3cc(O)ccc3OC2c2ccc(OCCN3CCCCC3)cc2)cc1 (stereo not given) |  |  | 0.792 µM | 0.274 µM | 0.0411 µM | > 1 µM |  |  |  | 
11 | Oc1ccc([C@@H]2Sc3cc(Cl)c(O)cc3O[C@@H]2c2ccc(OCCN3CCCCC3)cc2)cc1 |  |  | 0.52 µM | 0.061 µM | 0.0231 µM | 3.02 µM |  |  |  | 
12 | Cc1cc(O)cc2c1O[C@H](c1ccc(OCCN3CCCCC3)cc1)[C@H](c1ccc(O)cc1)S2 | -4% | 12% | 0.343 µM | 0.0226 µM | 0.0053 µM | 0.69 µM |  |  |  | 
13 | Cc1cc(O)cc2c1S[C@@H](c1ccc(O)cc1)[C@@H](c1ccc(OCCN3CCCCC3)cc1)O2 |  |  | 0.0462 µM | 0.0055 µM | 0.002 µM | 0.2 µM | 6% | 2.7 h | 3.06 L/h/kg | 
14 | Oc1ccc([C@@H]2Sc3c(Cl)cc(O)cc3O[C@@H]2c2ccc(OCCN3CCCCC3)cc2)cc1 | 68% | 12% | 0.008 µM | 0.0034 µM | 0.00051 µM | 0.121 µM |  |  |  | 
15 | CCc1c(O)ccc2c1O[C@H](c1ccc(OCCN3CCCCC3)cc1)[C@H](c1ccc(O)cc1)S2 |  |  | 0.025 µM |  | 0.0047 µM |  |  |  |  | 
16 | Cc1c(O)ccc2c1O[C@H](c1ccc(OCCN3CCCCC3)cc1)[C@H](c1ccc(O)cc1)S2 | 29% | 27% | 0.054 µM | 0.0093 µM | 0.0012 µM | 0.0683 µM |  |  |  | 
17 | Oc1cccc([C@H]2Sc3cc(O)ccc3O[C@H]2c2ccc(OCCN3CCOCC3)cc2)c1 | 54% | 29% | 0.318 µM | 0.0047 µM | 0.0038 µM | 0.0653 µM |  |  |  | 
18 | CC1CCN(CCOc2ccc([C@@H]3Oc4ccc(O)cc4S[C@@H]3c3cccc(O)c3)cc2)CC1 | 59% | 29% | 0.109 µM | 0.004 µM | 0.0008 µM | 0.132 µM |  |  |  | 
19 | Oc1ccc([C@@H]2Sc3c(O)cc(O)cc3O[C@@H]2c2ccc(OCCN3CCCCC3)cc2)cc1 | 64% | 7% | 0.788 µM |  | 0.025 µM |  |  |  |  | 
20 | Oc1cccc([C@H]2Sc3cc(O)ccc3O[C@H]2c2ccc(OCCN3CCCC3)cc2)c1 | 77% | 22% | 0.037 µM | 0.0017 µM | 0.0009 µM | 0.0401 µM |  |  |  | 
21 | Cc1cc2c(cc1O)O[C@H](c1ccc(OCCN3CCCCC3)cc1)[C@H](c1ccc(O)cc1)S2 |  |  | 0.595 µM |  | 0.0349 µM |  |  |  |  | 
22 | Oc1ccc([C@@H]2Sc3c(ccc(O)c3Cl)O[C@@H]2c2ccc(OCCN3CCCCC3)cc2)cc1 | 67% | 27% | 0.014 µM | 0.001 µM | 0.0024 µM | 0.064 µM |  |  |  | 
23 | Oc1ccc([C@@H]2Sc3cc(O)c(Cl)cc3O[C@@H]2c2ccc(OCCN3CCCCC3)cc2)cc1 | 36% | 38% | 0.073 µM | 0.0148 µM | 0.0054 µM | 2.37 µM |  |  |  | 
24 | Oc1ccc([C@@H]2Sc3cc(O)cc(Cl)c3O[C@@H]2c2ccc(OCCN3CCCCC3)cc2)cc1 |  |  | 0.105 µM | 0.0254 µM | 0.0053 µM | 1.01 µM |  |  |  | 
25 | Oc1ccc([C@H]2Sc3cc(O)ccc3O[C@H]2c2ccc(OCCN3CCCCC3)cc2)cc1 |  |  |  |  |  |  | 62% | 3.4 h | 0.6 L/h/kg | 9%
26 | Oc1ccc([C@@H]2Sc3ccc(O)cc3O[C@@H]2c2ccc(OCCN3CCCCC3)cc2)cc1 | 67% | 1% | 0.0444 µM | 0.005 µM | 0.0018 µM | 0.239 µM | 0% | 2.2 h | 9.24 L/h/kg | 
27 | Oc1ccc([C@@H]2Sc3c(ccc(O)c3F)O[C@@H]2c2ccc(OCCN3CCCCC3)cc2)cc1 | 76% | 7% | 0.0132 µM | 0.0025 µM | 0.0008 µM | 0.177 µM | 22% | 2.4 h | 0.96 L/h/kg | 
28 | Oc1ccc2c(c1)SC(c1ccccc1)C(c1ccc(OCCN3CCCCC3)cc1)O2 (stereo not given) |  |  | 0.3 µM |  | 0.0119 µM |  |  |  |  | 
29 | Oc1cccc([C@H]2Sc3cc(O)ccc3O[C@H]2c2ccc(OCCN3CCCCC3)cc2)c1 | 78% | 12% | 0.115 µM | 0.0054 µM | 0.0041 µM | 0.157 µM |  |  |  | 
